From paper PMC4288442 (Biochemical and biophysical research communications, 2013)
Non-standard residues stand in square brackets, D forms with d. Residues, ends and D or L forms follow the SMILES beside them. Nle = CCCC[C@H](N)C(=O)O

Target: wild type (NL4-3) HIV-1 protease (Human immunodeficiency virus type 1 group M subtype B, UniProt P12497)
Experiment: FRET-based enzyme inhibition assay, wild type
Assay type: biochemical
Outline: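 Commercial wild-type NL4-3 HIV-1 protease, supplied at 0.3 mg/ml, assayed by FRET with a fluorogenic HIV-1 substrate. Peptide test compounds carry a reduced (-CH2-NH-) bond in place of the labile peptide bond so the protease cannot cleave them. IC50 is the average of three independent experiments, with SD.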

Compound | IC50 [nM]
CCCC[C@H](NC(=O)[C@H](C)NC(=O)[C@H](CCC(=O)O)NC(=O)[C@@H](N)Cc1ccccc1)C(=O)O [Compound 7a, Phe-Glu-Ala-Nle] (H-FEA[Nle]-OH) | > 1000
CC(C)C[C@H](NC(=O)[C@@H](NC(=O)[C@@H](N)CCCNC(=N)N)C(C)C)C(=O)O [Compound 7b, Arg-Val-Leu] (H-Arg-Val-Leu-OH) | > 1000
